Test results reported in ChEMBL document CHEMBL2157880, “Synthesis, antimycobacterial and antibacterial activity of ciprofloxacin derivatives containing a N-substituted benzyl moiety” (2012).
In brackets after ≈: the same amount, converted by molar mass.

Columns and labels:
Assay type in all cases: functional
[1] = test system: Staphylococcus epidermidis; assay: Ratio of compound MIC to ciprofloxacin MIC for methicillin-sensitive Staphylococcus epidermidis 10-11
Staphylococcus aureus [2] = assay: Antibacterial activity against Staphylococcus aureus ATCC 2592 after 18 to 24 hrs by NCCLS method
Procedure, shortened: (§1)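 Standard NCCLS (M100-S11) MIC testing against Gram-positive and Gram-negative strains. Plates were incubated at 35 °C for 18–24 h. The MIC was read as the lowest concentration giving complete inhibition of visible bacterial growth.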

Staphylococcus aureus [3] = assay: Antibacterial activity against methicillin-resistant Staphylococcus aureus 10-11 after 18 to 24 hrs by NCCLS method
Procedure, shortened: (§2)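 Incubated at 35 °C for 18–24 h under NCCLS (M100-S11) standards. MIC was read as the lowest concentration giving complete inhibition of visible bacterial growth.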

Enterococcus faecalis [4] = assay: Antibacterial activity against Enterococcus faecalis 10-7 after 18 to 24 hrs by NCCLS method; procedure, shortened: as §1
Escherichia coli [5] = assay: Antibacterial activity against Escherichia coli 10-1 after 18 to 24 hrs by NCCLS method; procedure, shortened: as §1
Klebsiella pneumoniae [6] = assay: Antibacterial activity against extended spectrum beta-lactamases producing Klebsiella pneumoniae 10-3 after 18 to 24 hrs by NCCLS method; procedure, shortened: as §1
[7] = test system: Mycobacterium tuberculosis; assay: Antimycobacterial activity against Mycobacterium tuberculosis H37Rv ATCC 27294 by microplate alamar blue assay
Procedure, shortened: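 Microplate Alamar Blue fluorescence assay on strain H37Rv ATCC 27294. MIC was the lowest concentration cutting fluorescence by ≥90% against the mean of replicate bacterium-only controls.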

Staphylococcus aureus [8] = assay: Antibacterial activity against methicillin-sensitive Staphylococcus aureus 10-11 after 18 to 24 hrs by NCCLS method; procedure, shortened: as §1
Enterococcus faecium [9] = assay: Antibacterial activity against Enterococcus faecium 10-6 after 18 to 24 hrs by NCCLS method; procedure, shortened: as §1
Klebsiella pneumoniae [10] = assay: Antibacterial activity against Klebsiella pneumoniae 10-3 after 18 to 24 hrs by NCCLS method; procedure, shortened: as §1
Staphylococcus aureus [11] = assay: Antibacterial activity against methicillin-sensitive Staphylococcus aureus 10-13 after 18 to 24 hrs by NCCLS method; procedure, shortened: as §1
Streptococcus pneumoniae [12] = assay: Ratio of compound MIC to ciprofloxacin MIC for Streptococcus pneumoniae 10-1
Klebsiella pneumoniae [13] = assay: Antibacterial activity against Klebsiella pneumoniae 10-2 after 18 to 24 hrs by NCCLS method; procedure, shortened: as §1
Staphylococcus aureus [14] = assay: Antibacterial activity against methicillin-resistant Staphylococcus aureus 10-13 after 18 to 24 hrs by NCCLS method; procedure, shortened: as §2
Enterococcus faecalis [15] = assay: Antibacterial activity against Enterococcus faecalis 10-5 after 18 to 24 hrs by NCCLS method; procedure, shortened: as §1
Staphylococcus aureus [16] = assay: Ratio of compound MIC to ciprofloxacin MIC for methicillin-sensitive Staphylococcus aureus 10-13
Streptococcus pneumoniae [17] = assay: Antibacterial activity against Streptococcus pneumoniae 10-1 after 18 to 24 hrs by NCCLS method; procedure, shortened: as §1
Pseudomonas aeruginosa [18] = assay: Antibacterial activity against Pseudomonas aeruginosa 10-5 after 18 to 24 hrs by NCCLS method; procedure, shortened: as §1
Staphylococcus aureus [19] = assay: Antibacterial activity against methicillin-resistant Staphylococcus aureus 10-15 after 18 to 24 hrs by NCCLS method; procedure, shortened: as §2
[20] = test system: Staphylococcus epidermidis; assay: Antibacterial activity against methicillin-sensitive Staphylococcus epidermidis 10-15 after 18 to 24 hrs by NCCLS method; procedure, shortened: as §2
Pseudomonas aeruginosa [21] = assay: Antibacterial activity against Pseudomonas aeruginosa 10-20 after 18 to 24 hrs by NCCLS method; procedure, shortened: as §1
[22] = test system: Staphylococcus epidermidis; assay: Antibacterial activity against methicillin-sensitive Staphylococcus epidermidis 10-11 after 18 to 24 hrs by NCCLS method; procedure, shortened: as §1
Streptococcus pneumoniae [23] = assay: Ratio of compound MIC to ciprofloxacin MIC for Streptococcus pneumoniae 10-6
Escherichia coli [24] = assay: Antibacterial activity against Escherichia coli 10-2 after 18 to 24 hrs by NCCLS method; procedure, shortened: as §1
Enterococcus faecalis [25] = assay: Ratio of compound MIC to ciprofloxacin MIC for Enterococcus faecalis 10-6
Staphylococcus aureus [26] = assay: Ratio of compound MIC to ciprofloxacin MIC for Staphylococcus aureus ATCC 2592
Klebsiella pneumoniae [27] = assay: Antibacterial activity against Klebsiella pneumoniae 10-4 after 18 to 24 hrs by NCCLS method; procedure, shortened: as §1
Enterococcus faecalis [28] = assay: Ratio of compound MIC to ciprofloxacin MIC for Enterococcus faecalis 10-5
Enterococcus faecium [29] = assay: Ratio of compound MIC to ciprofloxacin MIC for Enterococcus faecium 10-9
Streptococcus pneumoniae [30] = assay: Antibacterial activity against Streptococcus pneumoniae 10-6 after 18 to 24 hrs by NCCLS method; procedure, shortened: as §1
Escherichia coli [31] = assay: Antibacterial activity against Escherichia coli 10-3 after 18 to 24 hrs by NCCLS method; procedure, shortened: as §1
Pseudomonas aeruginosa [32] = assay: Antibacterial activity against Pseudomonas aeruginosa 10-12 after 18 to 24 hrs by NCCLS method; procedure, shortened: as §1
[33] = test system: Staphylococcus epidermidis; assay: Antibacterial activity against methicillin-resistant Staphylococcus epidermidis 10-10 after 18 to 24 hrs by NCCLS method; procedure, shortened: as §2
Pseudomonas aeruginosa [34] = assay: Antibacterial activity against Pseudomonas aeruginosa 10-15 after 18 to 24 hrs by NCCLS method; procedure, shortened: as §1
Staphylococcus aureus [35] = assay: Antibacterial activity against methicillin-sensitive Staphylococcus aureus 10-14 after 18 to 24 hrs by NCCLS method; procedure, shortened: as §1
Enterococcus faecalis [36] = assay: Ratio of compound MIC to ciprofloxacin MIC for Enterococcus faecalis 10-7
Escherichia coli [37] = assay: Antibacterial activity against extended spectrum beta-lactamases producing Escherichia coli 10-2 after 18 to 24 hrs by NCCLS method; procedure, shortened: as §1
Staphylococcus aureus [38] = assay: Ratio of compound MIC to ciprofloxacin MIC for methicillin-sensitive Staphylococcus aureus 10-11
Escherichia coli [39] = assay: Antibacterial activity against Escherichia coli ATCC 25922 after 18 to 24 hrs by NCCLS method; procedure, shortened: as §1
Enterococcus faecium [40] = assay: Antibacterial activity against Enterococcus faecium 10-9 after 18 to 24 hrs by NCCLS method; procedure, shortened: as §1
Pseudomonas aeruginosa [41] = assay: Antibacterial activity against Pseudomonas aeruginosa 10-9 after 18 to 24 hrs by NCCLS method; procedure, shortened: as §1
Pseudomonas aeruginosa [42] = assay: Antibacterial activity against Pseudomonas aeruginosa 10-18 after 18 to 24 hrs by NCCLS method; procedure, shortened: as §1
Escherichia coli [43] = assay: Antibacterial activity against extended spectrum beta-lactamases producing Escherichia coli 10-3 after 18 to 24 hrs by NCCLS method; procedure, shortened: as §1
Escherichia coli [44] = assay: Antibacterial activity against extended spectrum beta-lactamases producing Escherichia coli 10-4 after 18 to 24 hrs by NCCLS method; procedure, shortened: as §1
Staphylococcus aureus [45] = assay: Ratio of compound MIC to ciprofloxacin MIC for methicillin-sensitive Staphylococcus aureus 10-14
Enterococcus faecalis [46] = assay: Antibacterial activity against Enterococcus faecalis 10-6 after 18 to 24 hrs by NCCLS method; procedure, shortened: as §1
Klebsiella pneumoniae [47] = assay: Antibacterial activity against extended spectrum beta-lactamases producing Klebsiella pneumoniae 10-2 after 18 to 24 hrs by NCCLS method; procedure, shortened: as §1
Enterococcus faecium [48] = assay: Ratio of compound MIC to ciprofloxacin MIC for Enterococcus faecium 10-6
Klebsiella pneumoniae [49] = assay: Antibacterial activity against extended spectrum beta-lactamases producing Klebsiella pneumoniae 10-1 after 18 to 24 hrs by NCCLS method; procedure, shortened: as §1
[50] = test system: Staphylococcus epidermidis; assay: Antibacterial activity against methicillin-resistant Staphylococcus epidermidis 10-13 after 18 to 24 hrs by NCCLS method; procedure, shortened: as §2
[51] = test system: Staphylococcus epidermidis; assay: Ratio of compound MIC to ciprofloxacin MIC for methicillin-sensitive Staphylococcus epidermidis 10-15

**Q.** Which results are given for `COc1ccc(CN2CCN(c3cc4c(cc3F)c(=O)c(C(=O)O)cn4C3CC3)CC2)cc1`?
**A.** Ratio [1]: 2; MIC (Staphylococcus aureus [2]): 0.06 µg/mL (≈ 0.133 µM); MIC (Staphylococcus aureus [3]): 16 µg/mL (≈ 35.4 µM); MIC (Enterococcus faecalis [4]): 8 µg/mL (≈ 17.7 µM); MIC (Escherichia coli [5]): > 128 µg/mL; MIC (Klebsiella pneumoniae [6]): > 128 µg/mL; MIC [7]: 1 µg/mL (≈ 2.21 µM); MIC (Staphylococcus aureus [8]): 0.125 µg/mL (≈ 0.277 µM); MIC (Enterococcus faecium [9]): 1 µg/mL (≈ 2.21 µM); MIC (Klebsiella pneumoniae [10]): 4 µg/mL (≈ 8.86 µM); MIC (Staphylococcus aureus [11]): 0.25 µg/mL (≈ 0.554 µM); Ratio (Streptococcus pneumoniae [12]): 2; MIC (Klebsiella pneumoniae [13]): > 128 µg/mL; MIC (Staphylococcus aureus [14]): 16 µg/mL (≈ 35.4 µM); MIC (Enterococcus faecalis [15]): 4 µg/mL (≈ 8.86 µM); Ratio (Staphylococcus aureus [16]): 2; MIC (Streptococcus pneumoniae [17]): 1 µg/mL (≈ 2.21 µM); MIC (Pseudomonas aeruginosa [18]): 4 µg/mL (≈ 8.86 µM); MIC (Staphylococcus aureus [19]): 4 µg/mL (≈ 8.86 µM); MIC [20]: 8 µg/mL (≈ 17.7 µM); MIC (Pseudomonas aeruginosa [21]): 4 µg/mL (≈ 8.86 µM); MIC [22]: 0.5 µg/mL (≈ 1.11 µM); Ratio (Streptococcus pneumoniae [23]): 2; MIC (Escherichia coli [24]): 8 µg/mL (≈ 17.7 µM); Ratio (Enterococcus faecalis [25]): 2; Ratio (Staphylococcus aureus [26]): 2; MIC (Klebsiella pneumoniae [27]): > 128 µg/mL; Ratio (Enterococcus faecalis [28]): 2; Ratio (Enterococcus faecium [29]): 2; MIC (Streptococcus pneumoniae [30]): 16 µg/mL (≈ 35.4 µM); MIC (Escherichia coli [31]): 8 µg/mL (≈ 17.7 µM); MIC (Pseudomonas aeruginosa [32]): 2 µg/mL (≈ 4.43 µM); MIC [33]: 8 µg/mL (≈ 17.7 µM); MIC (Pseudomonas aeruginosa [34]): 2 µg/mL (≈ 4.43 µM); MIC (Staphylococcus aureus [35]): 0.25 µg/mL (≈ 0.554 µM); Ratio (Enterococcus faecalis [36]): 2; MIC (Escherichia coli [37]): > 128 µg/mL; Ratio (Staphylococcus aureus [38]): 2; MIC (Escherichia coli [39]): 0.125 µg/mL (≈ 0.277 µM); MIC (Enterococcus faecium [40]): 16 µg/mL (≈ 35.4 µM); MIC (Pseudomonas aeruginosa [41]): 4 µg/mL (≈ 8.86 µM); MIC (Pseudomonas aeruginosa [42]): 4 µg/mL (≈ 8.86 µM); MIC (Escherichia coli [43]): > 128 µg/mL; MIC (Escherichia coli [44]): 8 µg/mL (≈ 17.7 µM); Ratio (Staphylococcus aureus [45]): 2; MIC (Enterococcus faecalis [46]): 32 µg/mL (≈ 70.9 µM); MIC (Klebsiella pneumoniae [47]): > 128 µg/mL; Ratio (Enterococcus faecium [48]): 2; MIC (Klebsiella pneumoniae [49]): > 128 µg/mL; MIC [50]: 8 µg/mL (≈ 17.7 µM); Ratio [51]: 2
